Screening results: PubChem BioAssay, several laboratories
A selection: hits, their analogues and other compounds. The true share with any hit is near 3%.
PLCb3 inh: blocks human PLC-beta3 enzyme activity | Purified PLC-beta3, fluorogenic substrate, fluorescence | 370,000 compounds, 0.18% hits | inhibition, % at 12.2 µM | Q01970; in the data active = inhibition above about 11%;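 note: 0% = median of compound wells on plate and 100% = full blocker control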
proKLK7 act: activators of human kallikrein-7 zymogen; P49862; purified proKLK7, EDANS-DABCYL substrate fluorescence; 100% is mature enzyme control, 0% vehicle; activation, % at 7 µM; 370,000 compounds, 0.9% hits;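 active = activation above the mean of all tested compounds plus 3 SD, computed per campaign excluding outliers beyond control limits, cut at about 13% in these data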
Target sequence (P49862 whole entry, looked up): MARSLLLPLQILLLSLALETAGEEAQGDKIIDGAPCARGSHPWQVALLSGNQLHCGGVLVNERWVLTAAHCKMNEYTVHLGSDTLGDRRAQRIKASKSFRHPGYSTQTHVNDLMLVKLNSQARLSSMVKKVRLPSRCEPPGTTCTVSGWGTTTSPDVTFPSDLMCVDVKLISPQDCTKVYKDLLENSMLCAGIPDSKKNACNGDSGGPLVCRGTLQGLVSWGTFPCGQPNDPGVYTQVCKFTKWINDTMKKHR
CendR NRP1 mod: modulators of CendR peptide binding to human neuropilin-1 | O14786 | inhibition, % at 25 µM | FAM-RPARPAR peptide binding to NRP-1, fluorescence polarization | 360,000 compounds, 0.85% hits;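 active = inhibition or corrected inhibition above about 18%, plus a signal ratio from 0.5 to 1.5, limit read from the data, passing the limit was not always enough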
DDE Tn6 FP inh: DD(E)-Tn6 binding inhibition, primary FP screen. P02675. Fibrin DD(E) TRITC-Tn6 fluorescence polarization displacement. inhibition, % at 8.3 µM. 370,000 compounds, 0.21% hits. AID 720509;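 active = inhibition above a per-campaign cutoff: mean of compounds within control limits plus 3 SD, cut at about 15% in these data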;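 note: 0% = median of all compound wells on the plate and 100% = blocking peptide control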
PLC-gamma1 inh: inhibitors of human phospholipase C gamma1 | P19174 | purified PLC-gamma1, fluorogenic substrate, fluorescence | inhibition, % at 12.2 µM | 370,000 compounds, 0.84% hits | AID 720700; in the data active = inhibition above about 9.5%
Tn7 DDE FP: inhibitors of Tn7 peptide binding to human fibrin DD(E). P02675. 370,000 compounds, 0.13% hits. inhibition, % at 8.3 µM. FP displacement of FITC-Tn7 peptide from fibrin DD(E); 0% = median of compound wells per plate;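 active = inhibition above the mean of compounds falling within the control limits plus 3 SD of them, cut at about 14% in these data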;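 note: 0% = plate median of compound wells and 100% = 10 µM Aha-Tn7 peptide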
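Test system: human clot-derived fibrin DD(E) complex / Quantity: 2 µM final DD(E) protein / Incubation: 10 min plus 3 h, room temperature / Measured by: fluorescence polarization / Benchmarks: high control of 10 µM Aha-Tn7 peptide / Replicates: singlicate testing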
Numbers without * were called inactive.

What do the screens show for `COc1ccc(CCNC(=O)c2ccc(Cl)c(S(=O)(=O)N(C)c3ccccc3)c2)cc1`?
PLCb3 inh: -1.2; proKLK7 act: 0.4; CendR NRP1 mod: 23.0*; DDE Tn6 FP inh: 3.9; PLC-gamma1 inh: 1.1; Tn7 DDE FP: 4.3

What do the screens show for `O=C(CSc1nc(=O)n(CCCN2CCOCC2)c2c1CCCC2)Nc1cccc([N+](=O)[O-])c1`?
PLCb3 inh: -11.0; proKLK7 act: 0.0; CendR NRP1 mod: 13.1; DDE Tn6 FP inh: 5.8; PLC-gamma1 inh: 3.2; Tn7 DDE FP: 2.6

How did CC(=O)N1CCc2[nH]c3ccc(C)cc3c2C1 do in these assays?
PLCb3 inh: -140.3; proKLK7 act: 3.2; CendR NRP1 mod: 18.6; DDE Tn6 FP inh: 6.7; PLC-gamma1 inh: -127.1; Tn7 DDE FP: 6.1

How did CC1CCc2cc(F)ccc2N1C(=O)CCC(=O)O (stereo unspecified) do in these assays?
PLCb3 inh: 0.7; proKLK7 act: 0.1; CendR NRP1 mod: 24.7*; DDE Tn6 FP inh: 9.6; PLC-gamma1 inh: 0.9; Tn7 DDE FP: -9.7

Results for Cc1ccc2ncnc(-c3ccccc3)c2c1 ?
PLCb3 inh: -11.5; proKLK7 act: 0.8; CendR NRP1 mod: 5.1; DDE Tn6 FP inh: -2.9; PLC-gamma1 inh: -4.4; Tn7 DDE FP: 4.7

Results for Cc1ccc(S(=O)(=O)/N=C2\C=C(Nc3cccc(C(=O)O)c3)C(=O)c3ccccc32)cc1 ?
PLCb3 inh: -3.1; proKLK7 act: -0.1; CendR NRP1 mod: 45.4*; DDE Tn6 FP inh: 1.2; PLC-gamma1 inh: 5.6; Tn7 DDE FP: 1.6

Results for CSCCCNC(=S)N1CCN(c2ccc(C(C)=O)cc2)CC1 ?
PLCb3 inh: -6.4; proKLK7 act: -0.2; CendR NRP1 mod: 24.2*; DDE Tn6 FP inh: 0.7; PLC-gamma1 inh: -7.3; Tn7 DDE FP: -0.1

How did CC(C)CC(O)(CC(C)C)c1cn(C(=O)N(c2ccccc2)c2ccccc2)nn1 do in these assays?
PLCb3 inh: 3.5; DDE Tn6 FP inh: 4.0; PLC-gamma1 inh: 1.1; Tn7 DDE FP: 6.9

Results for O=C(N1CCOCC1)N1CCN(S(=O)(=O)N2CCCCC2)CC1 ?
PLCb3 inh: -2.6; proKLK7 act: 0.4; CendR NRP1 mod: 4.0; DDE Tn6 FP inh: -7.9; PLC-gamma1 inh: 3.5; Tn7 DDE FP: 3.8

How did O=S1(=O)c2ccc(N3CCCC3)cc2Oc2ccccc2CN1Cc1cn(Cc2cccc(C(F)(F)F)c2)nn1 do in these assays?
PLCb3 inh: 0.8; proKLK7 act: -0.8; DDE Tn6 FP inh: 1.8; PLC-gamma1 inh: 6.4; Tn7 DDE FP: -13.6

How did O=C1CCC[C@H]2C[C@H](NCc3ccc(Cl)c(Cl)c3)CC[C@]23CCCN13 do in these assays?
PLCb3 inh: 0.5; DDE Tn6 FP inh: 1.6; PLC-gamma1 inh: 0.4; Tn7 DDE FP: -2.7

Results for OC(c1ccccc1)C(O)c1ccccc1 (stereo unspecified) ?
PLCb3 inh: 10.8*; proKLK7 act: -0.8; CendR NRP1 mod: 18.9; DDE Tn6 FP inh: 2.9; PLC-gamma1 inh: 5.7; Tn7 DDE FP: -6.5

How did CC(=O)Oc1cccc(C(=O)Nc2ccccc2C(=O)N2CCCC2)c1 do in these assays?
PLCb3 inh: -10.8; proKLK7 act: 0.0; CendR NRP1 mod: 19.5*; DDE Tn6 FP inh: -2.3; PLC-gamma1 inh: -1.9; Tn7 DDE FP: 1.8

Results for Cc1csc(NC(=O)c2cc(-c3ccccc3)nc3ccccc23)n1 ?
PLCb3 inh: -6.7; proKLK7 act: 0.6; CendR NRP1 mod: 35.0*; DDE Tn6 FP inh: -2.1; PLC-gamma1 inh: -4.3; Tn7 DDE FP: -2.9

Results for COc1ccc(F)cc1CSc1nnnn1-c1ccc(O)cc1 ?
PLCb3 inh: -14.8; proKLK7 act: 0.3; CendR NRP1 mod: 23.0*; DDE Tn6 FP inh: 2.7; PLC-gamma1 inh: -1.6; Tn7 DDE FP: -6.5
